ChEMBL document CHEMBL5303300, “EUbOPEN Chemogenomics Library - Multiplex” (2023)
Where “and” joins values, the source holds several entries; their conditions need not be identical. Equal values may be shown once.

Legend:
[1] = test system: Fibroblast; test: Multiplex assay against human fibroblast; assay type: toxicity, cell-based; settings: number of replicates 2
Procedure, shortened: (§1)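 Cells were classed with CellPathfinder machine-learning gating, first as Hoechst high-intensity objects or normal cells, then (normal cells) as healthy, pyknosed or fragmented nuclei, and finally (pyknosed cells) as mitotic or apoptotic. Staining of live cells at seeding used Hoechst33342, BioTracker Green Microtubule Cytoskeleton Dye, MitoTracker Red and Annexin V Alexa Fluor 680, with imaging on a CQ1 microscope at 37°C and 5% CO2 after compound addition. Tubulin, mitochondrial-mass and membrane-permeability phenotypes are per cents of healthy-nucleus cells.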

[2] = test system: HEK-293T; test: Multiplex assay against HEK293T; assay type: toxicity, cell-based; settings: human, number of replicates 2; procedure, shortened: as §1
[3] = 12 h, 1 µM, compound concentration 1 uM
[4] = 12 h, 10 µM, compound concentration 10 uM
[5] = 24 h, 1 µM, compound concentration 1 uM
[6] = 24 h, 10 µM, compound concentration 10 uM
[7] = 48 h, 1 µM, compound concentration 1 uM
[8] = 48 h, 10 µM, compound concentration 10 uM

Structure (SMILES): COc1cc(Nc2cnc(C#N)c(O[C@H](C)CN(C)C)n2)ncc1-c1cnn(C)c1
- Population Apoptotic (%) [1, 3]: 37% and 47%
- Population Fragmented Nuclei (%) [1, 3]: 12% and 13%
- Population Healthy Nuclei (%) [1, 3]: 67% and 77%
- Population Hoechst High Intensity Objects (%) [1, 3]: 0%
- Population Membrane Permeable-Phenotype (%) [1, 3]: 3% and 2%
- Population Mitochondria Different-Phenotype (%) [1, 3]: 1%
- Population Mitotic Cells (%) [1, 3]: 62% and 52%
- Population Normal (%) [1, 3]: 100%
- Population Pyknosed Nuclei (%) [1, 3]: 20% and 9%
- Population Tubulin-Different-Phenotype (%) [1, 3]: 11% and 3%
- Total Cell Count [1, 3]: 185 and 222
- Population Apoptotic (%) [1, 4]: 37% and 41%
- Population Fragmented Nuclei (%) [1, 4]: 24% and 26%
- Population Healthy Nuclei (%) [1, 4]: 69% and 64%
- Population Hoechst High Intensity Objects (%) [1, 4]: 0%
- Population Membrane Permeable-Phenotype (%) [1, 4]: 2% and 4%
- Population Mitochondria Different-Phenotype (%) [1, 4]: 0%
- Population Mitotic Cells (%) [1, 4]: 62% and 58%
- Population Normal (%) [1, 4]: 99% and 100%
- Population Pyknosed Nuclei (%) [1, 4]: 5% and 8%
- Population Tubulin-Different-Phenotype (%) [1, 4]: 26% and 17%
- Total Cell Count [1, 4]: 300 and 346
- Population Apoptotic (%) [1, 5]: 50% and 40%
- Population Fragmented Nuclei (%) [1, 5]: 9% and 11%
- Population Healthy Nuclei (%) [1, 5]: 80% and 78%
- Population Hoechst High Intensity Objects (%) [1, 5]: 0%
- Population Membrane Permeable-Phenotype (%) [1, 5]: 2% and 3%
- Population Mitochondria Different-Phenotype (%) [1, 5]: 2% and 1%
- Population Mitotic Cells (%) [1, 5]: 50% and 60%
- Population Normal (%) [1, 5]: 100%
- Population Pyknosed Nuclei (%) [1, 5]: 9%
- Population Tubulin-Different-Phenotype (%) [1, 5]: 13% and 5%
- Total Cell Count [1, 5]: 168 and 206
- Population Apoptotic (%) [1, 6]: 61% and 70%
- Population Fragmented Nuclei (%) [1, 6]: 28% and 29%
- Population Healthy Nuclei (%) [1, 6]: 67% and 65%
- Population Hoechst High Intensity Objects (%) [1, 6]: 1% and 0%
- Population Membrane Permeable-Phenotype (%) [1, 6]: 3% and 0%
- Population Mitochondria Different-Phenotype (%) [1, 6]: 1% and 0%
- Population Mitotic Cells (%) [1, 6]: 38% and 30%
- Population Normal (%) [1, 6]: 98% and 100%
- Population Pyknosed Nuclei (%) [1, 6]: 4% and 5%
- Population Tubulin-Different-Phenotype (%) [1, 6]: 24% and 13%
- Total Cell Count [1, 6]: 292 and 355
- Population Apoptotic (%) [1, 7]: 43% and 64%
- Population Fragmented Nuclei (%) [1, 7]: 14% and 12%
- Population Healthy Nuclei (%) [1, 7]: 75% and 80%
- Population Hoechst High Intensity Objects (%) [1, 7]: 0%
- Population Membrane Permeable-Phenotype (%) [1, 7]: 0% and 1%
- Population Mitochondria Different-Phenotype (%) [1, 7]: 0%
- Population Mitotic Cells (%) [1, 7]: 56% and 35%
- Population Normal (%) [1, 7]: 100%
- Population Pyknosed Nuclei (%) [1, 7]: 9% and 6%
- Population Tubulin-Different-Phenotype (%) [1, 7]: 8% and 1%
- Total Cell Count [1, 7]: 170 and 205
- Population Apoptotic (%) [1, 8]: 43% and 75%
- Population Fragmented Nuclei (%) [1, 8]: 27% and 30%
- Population Healthy Nuclei (%) [1, 8]: 66%
- Population Hoechst High Intensity Objects (%) [1, 8]: 0%
- Population Membrane Permeable-Phenotype (%) [1, 8]: 1% and 2%
- Population Mitochondria Different-Phenotype (%) [1, 8]: 0%
- Population Mitotic Cells (%) [1, 8]: 56% and 25%
- Population Normal (%) [1, 8]: 100% and 99%
- Population Pyknosed Nuclei (%) [1, 8]: 5% and 3%
- Population Tubulin-Different-Phenotype (%) [1, 8]: 29% and 12%
- Total Cell Count [1, 8]: 312 and 369
- Population Apoptotic (%) [2, 3]: 43% and 40%
- Population Fragmented Nuclei (%) [2, 3]: 3%
- Population Healthy Nuclei (%) [2, 3]: 78% and 82%
- Population Hoechst High Intensity Objects (%) [2, 3]: 4% and 7%
- Population Membrane Permeable-Phenotype (%) [2, 3]: 5% and 3%
- Population Mitochondria Different-Phenotype (%) [2, 3]: 19% and 14%
- Population Mitotic Cells (%) [2, 3]: 56% and 59%
- Population Normal (%) [2, 3]: 95% and 92%
- Population Pyknosed Nuclei (%) [2, 3]: 18% and 14%
- Population Tubulin-Different-Phenotype (%) [2, 3]: 54% and 50%
- Total Cell Count [2, 3]: 593 and 622
- Population Apoptotic (%) [2, 4]: 59% and 57%
- Population Fragmented Nuclei (%) [2, 4]: 2%
- Population Healthy Nuclei (%) [2, 4]: 62% and 75%
- Population Hoechst High Intensity Objects (%) [2, 4]: 6% and 4%
- Population Membrane Permeable-Phenotype (%) [2, 4]: 5% and 3%
- Population Mitochondria Different-Phenotype (%) [2, 4]: 45% and 52%
- Population Mitotic Cells (%) [2, 4]: 40% and 43%
- Population Normal (%) [2, 4]: 93% and 95%
- Population Pyknosed Nuclei (%) [2, 4]: 35% and 21%
- Population Tubulin-Different-Phenotype (%) [2, 4]: 87% and 90%
- Total Cell Count [2, 4]: 383 and 486
- Population Apoptotic (%) [2, 5]: 28% and 26%
- Population Fragmented Nuclei (%) [2, 5]: 5%
- Population Healthy Nuclei (%) [2, 5]: 84% and 80%
